INS promoter act: TRM-6 insulin promoter activation. TRM-6 cells (human fetal islet line), insulin promoter eGFP reporter, imaging; plate-scaled: unstimulated 0, stimulated control 100. activation, % at 2 µM. actives 0.81% (n = 130,000). AID 1296;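 active = activation at 2 µM above a set limit, confirmed on inspection of the cell images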;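 note: share of cells whose green reporter signal exceeds an intensity cutoff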
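Assay system: TRM-6 human fetal islet cells, insulin promoter–eGFP reporter; Also added: 0.75 µM tamoxifen as reporter inducer; Schedule: 15 h tamoxifen pre-treatment, 48 h compound treatment at 37 °C; Signal: fixed-cell fluorescence microscopy, eGFP plus Hoechst; Read-out: percent activation from GFP-positive cell fraction; Control set: stimulated and unstimulated wells.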
* hit, by the source's call. This is one part of a sample in which hits are shown more often than they occur.

What do the screens show for `Cc1cc(NS(=O)(=O)c2ccc(NC(=O)NC(C)(C(F)(F)F)C(F)(F)F)cc2)no1`?
INS promoter act: -4

What do the screens show for `Cc1cc(N2CCC(C)CC2)nc(NCc2ccccc2)n1`?
INS promoter act: 107

How did COc1ccc(Cl)cc1S(=O)(=O)N1CCCC1=O do in these assays?
INS promoter act: 6

What do the screens show for `c1ccc(Oc2ccc(-c3ccnc4ncnn34)cc2)cc1`?
INS promoter act: 397*

How did CC1=C(C(=O)OCc2ccccc2)C(c2cccnc2)n2nnnc2N1 (stereo not drawn) do in these assays?
INS promoter act: -3

What do the screens show for `O=S(=O)(c1ccc(F)c(F)c1F)N1CCN(C(=S)Nc2ccccc2)CC1`?
INS promoter act: 324*

What do the screens show for `O=C(NCc1ccccc1)c1ccc(-c2ccc(F)cc2)o1`?
INS promoter act: -6

How did CN(C)S(=O)(=O)c1cccc(NC(=O)Cc2ccc(Cl)cc2)c1 do in these assays?
INS promoter act: 9

How did COc1ccc(N2CCN(CC(=O)Nc3cccc(S(=O)(=O)N4CCOCC4)c3)CC2)cc1 do in these assays?
INS promoter act: 178

Results for Nc1nc2c(c(=O)[nH]1)C(c1cccc3ccccc13)C1=C(N2)c2ccccc2C1=O (stereo not drawn) ?
INS promoter act: -71

What do the screens show for `COc1ccc(CC(=O)Nc2cccc(-c3ccc4nnc(C)n4n3)c2)cc1`?
INS promoter act: 0

What do the screens show for `CC(OC(=O)c1ccncc1)C(=O)Nc1cccc(Cl)c1` (stereo not drawn)?
INS promoter act: 7

How did O=C(Cn1nc(-c2ccc(N3CCOCC3)c([N+](=O)[O-])c2)c2ccccc2c1=O)N1CCCCC1 do in these assays?
INS promoter act: -4

What do the screens show for `Cc1cc(C)c(NC(=O)Nc2ccccc2)c(Cl)c1`?
INS promoter act: 0

How did CCc1nnc(NC(=O)CSc2nnc(CSc3nc(C)cc(C)n3)n2CC)s1 do in these assays?
INS promoter act: 7

What do the screens show for `COc1ccc(-c2nc(N)n(S(=O)(=O)c3ccc(C)cc3)n2)cc1`?
INS promoter act: 8

What do the screens show for `S=c1[nH]nc(-c2ccco2)n1Cc1ccccc1`?
INS promoter act: 407*

What do the screens show for `CC1CN(C(=O)Nc2ccccc2)c2ccccc2-[n+]2ccsc21` (stereo not drawn)?
INS promoter act: 8

Results for Cc1ccccc1C(=O)NC(=S)Nc1ccccc1N1CCCC1 ?
INS promoter act: -3

How did CC(C)(C)NC(=O)C(=O)NCCC1=CCCCC1 do in these assays?
INS promoter act: -7

Results for CC(C)Cn1c(SCC(=O)N2CCCCC2)nc2ccccc2c1=O ?
INS promoter act: 269

Results for CS(=O)(=O)N1CCN(C(=O)c2cc(-c3ccccc3)nc3ccccc23)CC1 ?
INS promoter act: 9

Results for CCOc1ccc(NS(=O)(=O)c2ccc(NC(=S)NC(C)=O)cc2)cc1 ?
INS promoter act: 7

How did CN1C(=O)/C(=C/c2cn(CC(=O)N3CCCCC3)c3ccccc23)c2ccccc21 do in these assays?
INS promoter act: 4

What do the screens show for `CCNc1nc(NCC)n2c(SCC(=O)Nc3ccc(C(F)(F)F)cc3[N+](=O)[O-])nnc2n1`?
INS promoter act: 6

How did COCCn1c(Cc2ccccc2)nnc1SCc1ccc([N+](=O)[O-])cc1 do in these assays?
INS promoter act: -3

What do the screens show for `Cc1cc(C)n(-c2nc3c(c(=O)n(Cc4ccc(Cl)c(Cl)c4)c(=O)n3C)n2C)n1`?
INS promoter act: -100

How did Cc1occc1C(=O)N1CCN(Cc2ccccc2)CC1 do in these assays?
INS promoter act: 0

What do the screens show for `CCN(CC)c1ccc(/C=C(/C#N)C(=O)NCc2ccccc2)o1`?
INS promoter act: 169

How did Cc1ccc(Nc2nc(N)c([N+](=O)[O-])c(N3CCC(C)CC3)n2)cc1C do in these assays?
INS promoter act: 529*

What do the screens show for `COC(=O)CCCC(=O)NC(C)c1cnn(-c2ccccc2C)c1C` (stereo not drawn)?
INS promoter act: 0

How did COc1cc(C2NC(=S)NC(C)=C2C(=O)Nc2ccc(C)cc2)ccc1O (stereo not drawn) do in these assays?
INS promoter act: 7

Results for COc1ccc(N2CCN(C(=O)CSc3ncnc4c3cnn4-c3ccccc3C)CC2)cc1 ?
INS promoter act: -83

Results for COC(=O)c1ccc(CN2C(=O)NC3(CCCCC3C)C2=O)o1 (stereo not drawn) ?
INS promoter act: 7

What do the screens show for `COc1ccc(CCNC(=O)CCSc2nc(-c3ccco3)cc(C(F)(F)F)n2)cc1OC`?
INS promoter act: 5

Results for c1ccc2c(CNCCN3CCOCC3)cccc2c1 ?
INS promoter act: 3

Results for C=CCn1c(CCNC(=O)c2cccs2)nnc1SCC(=O)Nc1cccc(Cl)c1C ?
INS promoter act: 4

What do the screens show for `Clc1ccc(COc2ccccc2-c2ccnc3ncnn23)cc1`?
INS promoter act: 9

How did CCOC(=O)C(=O)c1c(-c2ccccc2)nc2ccccn12 do in these assays?
INS promoter act: 450*

What do the screens show for `COc1ccc(NC(=O)CC(C)c2ccccc2)c([N+](=O)[O-])c1` (stereo not drawn)?
INS promoter act: 443*

How did O=S(=O)(Nc1cc(Sc2cccc3cccnc23)c(O)c2ccccc12)c1ccccc1 do in these assays?
INS promoter act: 169

Results for CCCSc1cc(N2CCOCC2)nc(-c2ccccc2Cl)n1 ?
INS promoter act: -8

What do the screens show for `COc1ccc(S(=O)(=O)Nc2ccc(Oc3ncccn3)c(Cl)c2)cc1`?
INS promoter act: 0

What do the screens show for `O=C(O)CCC(=O)Nc1ccc(Br)c(Cl)c1`?
INS promoter act: -2

What do the screens show for `COCCCNC(=O)c1c(NC(=O)C2COc3ccccc3O2)sc2c1CCCC2` (stereo not drawn)?
INS promoter act: -87

What do the screens show for `CSc1nc2ncc(C(=O)O)c(N)n2n1`?
INS promoter act: -9

What do the screens show for `CCOC(=O)c1ccc2c(c1)nc(-c1ccc(F)cc1)c1nccn12`?
INS promoter act: -10

Results for CC[n+]1ccc(C[n+]2ccccc2)c2ccccc21 ?
INS promoter act: -4

What do the screens show for `O=C(c1ccc(-c2ccccc2)cc1)N1CCCC1`?
INS promoter act: 10

Results for Cc1cc2cc(CN(C(=O)C3CC3)C3CCCC3)c3nnnn3c2cc1C ?
INS promoter act: 7

Results for CCN1CCc2c(sc(NC(=O)Nc3ccc(Cl)c(Cl)c3)c2C(N)=O)C1 ?
INS promoter act: 208*

What do the screens show for `COc1ccccc1/C=C/C(=O)NC(=S)N(C)C1CCCCC1`?
INS promoter act: -5

What do the screens show for `O=C(CN1C(=O)c2cccc3cccc1c23)N1CCN(Cc2ccc3c(c2)OCO3)CC1`?
INS promoter act: 500*

How did C=CCn1c(SCc2ccc(C#N)cc2)nnc1-c1cccc(OC)c1 do in these assays?
INS promoter act: 164*

What do the screens show for `Cc1ccc(-n2nnnc2-c2ccco2)cc1`?
INS promoter act: 0

What do the screens show for `Cc1ccc(-c2csc(NC(=O)CSc3ncn(-c4ccccc4)n3)n2)cc1`?
INS promoter act: 3

What do the screens show for `CC(C)C(=O)Nc1cccc(NC(=O)c2cc3ccccc3o2)c1`?
INS promoter act: -79

What do the screens show for `CCn1c(CNC(=O)c2cccs2)nnc1SCC(=O)Nc1ccc(Cl)cc1`?
INS promoter act: 650*

Results for CCOC(=O)C1CCCN(C(=S)Nc2ccc(OC)cc2)C1 (stereo not drawn) ?
INS promoter act: 0

Results for CCCC(C(=O)NCc1ccco1)N(C(=O)CNS(=O)(=O)c1ccccc1)c1ccc(OC)cc1 (stereo not drawn) ?
INS promoter act: 122

How did O=C(/C=C/c1ccc(N2CCC(c3ccccc3)=N2)cc1)c1ccccc1 do in these assays?
INS promoter act: 456*

Screening results deposited in PubChem BioAssay by Columbia University Molecular Screening Center.
